Activity calls are given as the source filed them. The calls are words filed in the database; no cut-off is given here.
Tests used:
Rattus norvegicus [1] = organism: Rattus norvegicus; assay: Positive allosteric modulation of AMPA receptor in rat embryonic hippocampal neurons assessed as concentration required to double glutamate-induced steady-state current by patch clamp electrophysiology assay; conditions: Hippocampus
[2] = Displacement of [3H]-AMPAKINE from AMPA receptor in rat forebrain cell membranes; parameters: species or system Membrane
Rattus norvegicus [3] = organism: Rattus norvegicus; assay: Positive allosteric modulation of AMPA receptor in rat hippocampal slices assessed as increase of fEPSP-induced current amplitude at 3 uM; type: tissue-based; conditions: Hippocampus
Method in brief: (§1)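 Field recordings in in vitro hippocampal slices. Result is the percent rise in fEPSP amplitude, measured at the stated compound concentration.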

Rattus norvegicus [4] = organism: Rattus norvegicus; assay: Positive allosteric modulation of AMPA receptor in rat hippocampal slices assessed as increase of fEPSP-induced current amplitude at 10 uM; type: tissue-based; conditions: Hippocampus; method in brief: as §1
Rattus norvegicus [5] = organism: Rattus norvegicus; assay: Positive allosteric modulation of AMPA receptor in rat hippocampal slices assessed as increase of fEPSP-induced current amplitude at 1 uM; type: tissue-based; conditions: Hippocampus; method in brief: as §1
Rattus norvegicus [6] = organism: Rattus norvegicus; assay: Positive allosteric modulation of AMPA receptor in rat hippocampal slices assessed as increase of fEPSP-induced current amplitude at 30 uM; type: tissue-based; conditions: Hippocampus; method in brief: as §1
Rattus norvegicus [7] = organism: Rattus norvegicus; assay: Ratio of compound to CX614 for AMPA receptor in rat embryonic hippocampal neurons assessed as concentration required to double glutamate-induced steady-state current; conditions: Hippocampus

SMILES | CD (Rattus norvegicus [1]) | Ki [2] [µM] | Activity (Rattus norvegicus [3]) [%] | Activity (Rattus norvegicus [4]) [%] | Activity (Rattus norvegicus [5]) [%] | Activity (Rattus norvegicus [6]) [%] | Ratio (Rattus norvegicus [7])
O=C1c2cc3c(cc2OCN1CCc1ccc(Cl)cc1)C(=O)N1CCCC1O3 (stereo not drawn) | > 40 µM | – | – | – | – | – | –
Cc1nccn1CCN1COc2cc3c(cc2C1=O)OC1CCCN1C3=O (stereo not drawn) | 1.8 µM | 227 | – | – | – | – | –
CSCCN1COc2cc3c(cc2C1=O)OC1CCCN1C3=O (stereo not drawn) | 0.29 µM | 17 | 12 | – | – | – | –
COc1cccc(CCN2COc3cc4c(cc3C2=O)OC2CCCN2C4=O)c1 (stereo not drawn) | 14 µM | 69 | – | – | – | – | –
O=C1c2cc3c(cc2OCN1CCO)C(=O)N1CCCC1O3 (stereo not drawn) | 1.3 µM | 33 | – | – | – | – | –
CN(CCCN1COc2cc3c(cc2C1=O)OC1CCCN1C3=O)S(C)(=O)=O (stereo not drawn) | 0.33 µM | 34 | – | 9 | – | – | –
N#CSCCN1COc2cc3c(cc2C1=O)OC1CCCN1C3=O (stereo not drawn) | 0.06 µM | 1 | 7 | – | – | – | –
N#CCCCN1COc2cc3c(cc2C1=O)OC1CCCN1C3=O (stereo not drawn) | 0.05 µM | 6.8 | 11 | – | – | – | –
O=C1c2cc3c(cc2OCN1CCc1cccc([N+](=O)[O-])c1)C(=O)N1CCCC1O3 (stereo not drawn) | 0.015 µM | 3.6 | 8 | – | – | – | –
O=C1c2cc3c(cc2OCN1CCc1ccon1)C(=O)N1CCCC1O3 (stereo not drawn) | 0.4 µM | 41 | 4 | – | – | – | –
O=C1c2cc3c(cc2OCN1CCc1cccnc1)C(=O)N1CCCC1O3 (stereo not drawn) | 0.2 µM | 6.6 | 15 | – | – | – | –
O=C1c2cc3c(cc2OCN1CCn1cc([N+](=O)[O-])cn1)C(=O)N1CCCC1O3 (stereo not drawn) | 0.0065 µM | 0.24 | – | – | 29 | – | –
CCN1COc2cc3c(cc2C1=O)OC1CCCN1C3=O (stereo not drawn) | 0.2 µM | 20 | – | 17 | – | – | –
O=C1c2cc3c(cc2OCN1CCn1cncn1)C(=O)N1CCCC1O3 (stereo not drawn) | 0.063 µM | 2.1 | 31 | – | – | – | –
O=C1c2cc3c(cc2OCN1CCc1cccc(Br)c1)C(=O)N1CCCC1O3 (stereo not drawn) | 1.6 µM | 150 | – | – | – | – | –
CS(=O)(=O)CCN1COc2cc3c(cc2C1=O)OC1CCCN1C3=O (stereo not drawn) | 0.32 µM | 20 | 6 | – | – | – | –
O=C1c2cc3c(cc2OCN1CCc1ccc(F)cc1)C(=O)N1CCCC1O3 (stereo not drawn) | 1.2 µM | – | – | – | – | 6 | –
CN(CCN1COc2cc3c(cc2C1=O)OC1CCCN1C3=O)S(C)(=O)=O (stereo not drawn) | 0.38 µM | 31 | – | 8 | – | – | –
O=C1c2cc3c(cc2OCN1CCn1ccnc1)C(=O)N1CCCC1O3 (stereo not drawn) | 0.05 µM | 6.6 | – | 38 | – | – | –
C[S+]([O-])CCN1COc2cc3c(cc2C1=O)OC1CCCN1C3=O (stereo not drawn) | 0.11 µM | 13 | 14 | – | – | – | –

SMILES | CD (Rattus norvegicus [1]) | Ki [2] [µM] | Activity (Rattus norvegicus [3]) [%] | Activity (Rattus norvegicus [4]) [%] | Activity (Rattus norvegicus [5]) [%] | Activity (Rattus norvegicus [6]) [%] | Ratio (Rattus norvegicus [7])
O=C1c2cc3c(cc2OCN1CCc1c[nH]cn1)C(=O)N1CCCC1O3 (stereo not drawn) | 5.1 µM | 225 | – | – | – | – | –
O=C1c2cc3c(cc2OCN1CCn1ccnn1)C(=O)N1CCCC1O3 (stereo not drawn) | 0.16 µM | 5.1 | – | – | 8 | – | –
COCCN1COc2cc3c(cc2C1=O)OC1CCCN1C3=O (stereo not drawn) | 1.2 µM | 41 | – | 14 | – | – | –
O=C1c2cc3c(cc2OCN1CCc1cccc(F)c1)C(=O)N1CCCC1O3 (stereo not drawn) | 0.011 µM | 0.5 | 16 | – | – | – | –
N#Cc1ccnn1CCN1COc2cc3c(cc2C1=O)OC1CCCN1C3=O (stereo not drawn) | 0.045 µM | 22 | 16 | – | – | – | –
O=C1c2cc3c(cc2OC2CCCN12)OCCO3 (stereo not drawn) | 2.3 µM | – | – | – | – | – | –
NC(=O)c1cccc(CCN2COc3cc4c(cc3C2=O)OC2CCCN2C4=O)c1 (stereo not drawn) | 5 µM | 620 | – | – | – | – | –
O=C1c2cc3c(cc2OCN1CCc1cccs1)C(=O)N1CCCC1O3 (stereo not drawn) | 0.032 µM | 2 | – | – | – | – | –
C[C@@H]1CN2C(=O)c3cc4c(cc3O[C@H]2O1)OCO4 | 200 µM | – | – | – | – | – | –
O=C1c2cc3c(cc2OCN1CCc1cccc(Cl)c1)C(=O)N1CCCC1O3 (stereo not drawn) | 0.02 µM | 1.8 | – | – | – | 7 | –
N#Cc1cnn(CCN2COc3cc4c(cc3C2=O)OC2CCCN2C4=O)c1 (stereo not drawn) | 0.04 µM | 1 | 29 | – | – | – | –
N#CNCCN1COc2cc3c(cc2C1=O)OC1CCCN1C3=O (stereo not drawn) | 1.8 µM | 51 | – | 2 | – | – | –
N#Cc1ccn(CCN2COc3cc4c(cc3C2=O)OC2CCCN2C4=O)n1 (stereo not drawn) | 0.1 µM | 18 | 10 | – | – | – | –
O=C1c2cc3c(cc2OCN1CCc1cccc(OC(F)(F)F)c1)C(=O)N1CCCC1O3 (stereo not drawn) | 3 µM | 13 | – | – | – | – | –
O=C1c2cc3c(cc2OCN1Cc1ccccc1)C(=O)N1CCCC1O3 (stereo not drawn) | 6 µM | – | – | – | – | – | –
N#Cc1cccc(CCN2COc3cc4c(cc3C2=O)OC2CCCN2C4=O)c1 (stereo not drawn) | 0.027 µM | 3 | 16 | – | – | – | –
O=C1c2cc3c(cc2OCN1CCc1ccccn1)C(=O)N1CCCC1O3 (stereo not drawn) | 0.6 µM | 130 | – | – | – | 15 | –
NC(=O)CCN1COc2cc3c(cc2C1=O)OC1CCCN1C3=O (stereo not drawn) | 1.1 µM | 51 | – | – | – | 6 | –
O=C1c2cc3c(cc2OCN1CCc1ccccc1)C(=O)N1CCCC1O3 (stereo not drawn) | 0.25 µM | 7.9 | 3 | – | – | 19 | –
O=C1c2cc3c(cc2OCN1CCn1cc(Br)cn1)C(=O)N1CCCC1O3 (stereo not drawn) | 0.02 µM | 2.5 | 32 | – | – | – | –

SMILES | CD (Rattus norvegicus [1]) | Ki [2] [µM] | Activity (Rattus norvegicus [3]) [%] | Activity (Rattus norvegicus [4]) [%] | Activity (Rattus norvegicus [5]) [%] | Activity (Rattus norvegicus [6]) [%] | Ratio (Rattus norvegicus [7])
N#CCCN1COc2cc3c(cc2C1=O)OC1CCCN1C3=O (stereo not drawn) | 0.6 µM | 11 | – | 19 | – | – | –
O=C1c2cc3c(cc2OCN1CCn1cc(Cl)cn1)C(=O)N1CCCC1O3 (stereo not drawn) | 0.0037 µM | 0.33 | – | – | 23 | – | –
[N-]=[N+]=NCCN1COc2cc3c(cc2C1=O)OC1CCCN1C3=O (stereo not drawn) | 0.08 µM | 5.9 | 16 | – | – | – | –
O=C1c2cc3c(cc2OCN1CCc1cccc(C(F)(F)F)c1)C(=O)N1CCCC1O3 (stereo not drawn) | 0.2 µM | 2.5 | – | – | – | 1 | –
O=C1c2cc3c(cc2OCN1c1ccccc1)C(=O)N1CCCC1O3 (stereo not drawn) | inactive | – | – | – | – | – | –
O=C1c2cc3c(cc2OCN1CCn1nccn1)C(=O)N1CCCC1O3 (stereo not drawn) | 0.8 µM | 62 | 7 | – | – | – | –
CS(=O)(=O)NCCN1COc2cc3c(cc2C1=O)OC1CCCN1C3=O (stereo not drawn) | 0.33 µM | 8.4 | 10 | – | – | – | –
N#CCN1COc2cc3c(cc2C1=O)OC1CCCN1C3=O (stereo not drawn) | 0.5 µM | 17 | – | 10 | – | – | –
O=C1c2cc3c(cc2OCN1CCc1ccncc1)C(=O)N1CCCC1O3 (stereo not drawn) | 0.24 µM | 43 | 3 | 15 | – | – | –
O=C1c2cc3c(cc2OCN1CCc1cc(F)cc(F)c1)C(=O)N1CCCC1O3 (stereo not drawn) | 0.005 µM | 0.3 | 16 | – | – | – | 460
C[C@H]1CN2C(=O)c3cc4c(cc3O[C@@H]2O1)OCO4 | 2 µM | – | – | – | – | – | –
N#CCCCCN1COc2cc3c(cc2C1=O)OC1CCCN1C3=O (stereo not drawn) | 0.11 µM | 4.5 | – | 22 | – | – | –
O=C1c2cc3c(cc2OCN1CCc1ccsc1)C(=O)N1CCCC1O3 (stereo not drawn) | 0.02 µM | 0.27 | 15 | – | – | – | –
O=C1c2cc3c(cc2OCN1CCn1cccn1)C(=O)N1CCCC1O3 (stereo not drawn) | 0.064 µM | 5.1 | 15 | – | – | – | –
O=C1c2cc3c(cc2OCN1CCc1ccccc1Cl)C(=O)N1CCCC1O3 (stereo not drawn) | 7.1 µM | – | – | – | – | – | –
NC(=S)c1cccc(CCN2COc3cc4c(cc3C2=O)OC2CCCN2C4=O)c1 (stereo not drawn) | 0.4 µM | – | – | 5 | – | – | –
O=C1c2cc3c(cc2OCN1CCn1cnc([N+](=O)[O-])n1)C(=O)N1CCCC1O3 (stereo not drawn) | 0.01 µM | 4.2 | 14 | – | – | – | –
O=C1c2cc3c(cc2OCN1CCc1ccccc1F)C(=O)N1CCCC1O3 (stereo not drawn) | 5.4 µM | 36 | – | – | – | – | –
O=C1c2cc3c(cc2OCN1CCCc1ccccc1)C(=O)N1CCCC1O3 (stereo not drawn) | 3.6 µM | – | – | – | – | – | –
